APJ antag = APJ receptor antagonism. P35414. CHO-K1 APJ beta-arrestin complementation, luminescence. inhibition, % at 20 µM. 330,000 tested, 0.32% active. AID 2521;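 active means inhibition above about 40% at 20 µM, limit read from the data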;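 further: cells challenged with 10 nM apelin-13 agonist together with compound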
CXCR6 block = blocks human CXCR6 beta-arrestin recruitment | CHO-K1 PathHunter CXCR6 beta-arrestin, luminescence | inhibition, % at 20 µM | 360,000 tested, 0.36% active | AID 602244; in the data active means inhibition above about 34%, passing the limit was not always enough;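 further: antagonist mode with CXCL16 agonist at 10 nM final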
Target sequence (O00574 whole entry, looked up): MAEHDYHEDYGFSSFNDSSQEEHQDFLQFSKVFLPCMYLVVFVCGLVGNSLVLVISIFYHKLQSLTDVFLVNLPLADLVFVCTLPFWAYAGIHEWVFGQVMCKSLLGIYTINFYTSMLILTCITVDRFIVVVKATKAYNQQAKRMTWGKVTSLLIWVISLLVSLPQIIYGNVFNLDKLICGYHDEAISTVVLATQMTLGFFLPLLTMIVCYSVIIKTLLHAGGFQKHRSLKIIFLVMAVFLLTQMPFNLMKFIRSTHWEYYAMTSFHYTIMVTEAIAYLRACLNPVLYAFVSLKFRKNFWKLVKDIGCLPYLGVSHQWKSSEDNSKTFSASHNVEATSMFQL
APJ ag = APJ receptor agonism | activation, % at 20 µM | 330,000 tested, 0.11% active | CHO-K1 APJ PathHunter beta-arrestin, luminescence; 0% DMSO wells, 100% apelin | P35414;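 active means activation more than six SD over the plate average, tested at 20 µM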
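assay system = CHO-K1 APJ beta-arrestin complementation cell line | input = cell density 1000 per well | dosing = compound 20 µM once, DMSO 1% | timing = compound 90 min 25 °C, reagent 1 h | measured by = luminescence from split beta-galactosidase complementation, Galacton Star/Emerald II substrate | read-out basis = APJ agonist activity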
EBI2 antag = blocks human EBI2 receptor beta-arrestin signaling. AID 651636. 360,000 tested, 0.81% active. P32249. EBI2 beta-arrestin recruitment, luminescence, 7a,25-OHC stimulated. inhibition, % at 5 µM; in the data active means inhibition above about 38%;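 further: enzyme fragment complementation signal reports receptor beta-arrestin coupling in cells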
CCR6 antagonist = blocks CCL20-driven beta-arrestin recruitment at human CCR6; P51684; CHO-K1 CCR6 PathHunter beta-arrestin, luminescence, CCL20-stimulated; inhibition, % at 20 µM; 340,000 tested, 0.49% active; AID 493098;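 active means compounds whose inhibition of the agonist-driven luminescence signal at 20 µM reaches about 50%, limit read from the data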;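 further: cells stimulated with CCL20 at 14 nM final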
hiPSC survival = increases survival of single human iPS cells; hiPSC single-cell survival, ATPlite luminescence; 100% = ROCK inhibitor wells, 0% = DMSO; survival enhancement, % at 20 µM; 360,000 tested, 0.044% active; in the data active means survival enhancement above about 18%;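 further: cells exposed to compounds for 16 hours before the ATP read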
APJ antag confirm = APJ receptor antagonism confirmation; shares compounds with APJ antag; APJ beta-arrestin recruitment, luminescence, antagonist mode; inhibition, % at 20 µM; 950 tested, 66% active; AID 2766; in the data active means inhibition above about 50%
Of the large screens only hits and unclear results are named; the others gave an inactive call (follow-up assays come after a bar, where shown). An excerpt weighted towards active compounds, which were near 1.5% of everything screened.

O=C(Nc1ccc(S(=O)(=O)N2CCCC2)cc1)C1CC(=O)N(c2ccccc2)C1 (stereo not drawn)	none
COc1cc(/C=C2/C(=O)NN(c3ccc(Cl)cc3)C2=O)cc(OC)c1O	APJ antag 40.8 | APJ antag confirm inactive
CCN(CC)CCNC(=O)C(Cl)=C1C(Cl)=C(Cl)C(Cl)=C1Cl	none (no result: APJ antag, APJ ag)
COc1cccc(NC(=O)c2cc3c(=O)n4ccccc4nc3n(CC(C)C)c2=N)c1	APJ antag 41.3 | APJ antag confirm inactive
Cc1[nH]n(C(N)=S)c(=O)c1N=Nc1ccc([N+](=O)[O-])cc1Cl	APJ antag 51, CXCR6 block 42, CCR6 antagonist 60 | APJ antag confirm 80
Cc1ccc(C(=O)COC(=O)c2cnccn2)cc1[N+](=O)[O-]	APJ antag 45.6 | APJ antag confirm 65.1
COc1ccc(NC(=O)Nc2cccc3c2O[C@@H](CN(C)CC2CCCCC2)[C@@H](C)CN([C@H](C)CO)C3=O)cc1	APJ antag 62 | APJ antag confirm 62
COc1cccc2cc(C(C)N(CCCN3CCOCC3)C(=S)Nc3cccc(C)c3)oc12 (stereo not drawn)	APJ antag 76.7 | APJ antag confirm inactive
COc1ccccc1N1CCN(C(=O)c2c(C)cc(=O)oc2C)CC1	APJ antag 57 | APJ antag confirm inactive
COc1ccccc1NC(=O)CN1C(=O)CC(C)S(=O)(=O)c2ccccc21 (stereo not drawn)	none
N=c1c(C(=O)NCc2ccccc2)cc2c(=O)n3ccccc3nc2n1Cc1ccco1	none
O=C(CCC(=O)OCC(=O)c1cccc([N+](=O)[O-])c1)Nc1cccc(Cl)c1Cl	APJ antag 41, CCR6 antagonist 62 | APJ antag confirm 81
COC(=O)c1ccc2nc(-c3ccc(C)cc3)c(CC3CCCCC3)n2c1	none (no result: APJ antag, APJ ag, CCR6 antagonist)
COc1cccc2cc(C(=O)C3=C(O)C(=O)N(CCN4CCOCC4)C3c3cccs3)oc12 (stereo not drawn)	APJ antag 56 | APJ antag confirm inactive
CCOC(=O)CCS(=O)(=O)c1nc(-c2ccccc2)cc(C(F)(F)F)n1	none
COc1cccc(N=Nc2ccc3cccnc3c2O)c1	APJ antag 61.2 | APJ antag confirm 60.6
CCOC(=O)c1ccc(N=c2sc(C(=O)OC)cc(=O)n2C2CC2)cc1	none
Cc1ccc(C(=O)N2CCN(S(=O)(=O)c3ccc(Br)cc3)CC2)o1	none
CC(C)(C)c1cc(Br)c(O)c(N=Nc2ccc(S(=O)(=O)N3CCOCC3)cc2)c1	APJ antag 44, CCR6 antagonist 52 | APJ antag confirm inactive
Cc1ccc(-c2nnc(N3CCN(C(=O)CN4C(=O)c5ccccc5C4=O)CC3)c3ccccc23)cc1	none
CC(SCc1nc2sc3c(c2c(=O)[nH]1)CCCC3)C(=O)Nc1ccccn1 (stereo not drawn)	none
O=C(Nc1cccc([N+](=O)[O-])c1)Nc1ccc2c(c1)OCCO2	APJ antag 42.2 | APJ antag confirm inactive
CN1CCCC(OC(=O)c2cc(Br)ccc2Cl)C1 (stereo not drawn)	APJ antag 51 | APJ antag confirm inactive
N#C/C(=C\c1ccc(-c2nc3ccccc3s2)o1)C(N)=O	none
CC(C)=C(NC(=O)c1ccccc1Cl)C(=O)NCCc1nc2ccccc2[nH]1	none (no result: APJ antag, APJ ag, CCR6 antagonist)
COc1ccc(S(=O)(=O)NNc2nc(C)cc(C)n2)cc1[N+](=O)[O-]	APJ antag 62 | APJ antag confirm 114
CCSC1(SCC)N=C(N)C2(C#N)C(c3ccc(OC)c(OC)c3OC)C12C#N (stereo not drawn)	APJ antag 51, CCR6 antagonist 58 | APJ antag confirm 72
CCCS(=O)(=O)NC(=O)C1(C)CCN(C(=O)c2cccc3ccccc23)C1 (stereo not drawn)	none (no result: APJ antag, APJ ag, CCR6 antagonist)
Cc1ccccc1NC(=O)CCC(=O)OCC(=O)c1cccc([N+](=O)[O-])c1	APJ antag 56, CCR6 antagonist 54 | APJ antag confirm 98
CC(=O)Nc1ccc(S(=O)(=O)O)c(OC(C)=O)c1	none (no result: APJ antag, APJ ag)
COc1ccccc1COC(=O)C(NC(=O)c1ccc(C)cc1)C(C)C (stereo not drawn)	none
COc1cc(/C=C2/N=C(C3CCCCC3)OC2=O)cc(OC)c1OC	APJ antag 41.7 | APJ antag confirm inactive
COc1cc(CCC(=O)N2CCN(S(=O)(=O)c3ccc(C)c(C)c3)CC2)cc(OC)c1OC	none
CCOC(=O)c1nnc2c(Br)c(-c3ccccc3)nn2c1C	APJ antag 44 | APJ antag confirm inactive
